Source: PubChem BioAssay
The source made the active and inactive calls.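 Rule for the calls, unless noted: active = viability at or below 10% of carrier control in both of two separate runs; inconclusive = viability at or below 10% in only one of the two runs; inactive = the rest.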

Columns and labels:
[1] = reduced viability of SK-BR-3 breast cancer cells – cell-based, 24 h, human, pilot screen (AID 572); conditions: SK-BR-3 viability, CellTiter-Glo luminescence, at 10 µM, stronger effect = lower value;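 note: compound exposure lasted between 18 and 24 h rather than exactly 24 h; 100% = carrier-treated control wells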
[2] = HUVEC growth inhibition – cell-based, human, primary screen (AID 575;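 active = viability at or below 30% in both replicate assays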;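 note: 100% = median of untreated cell wells with 0.1% DMSO on each plate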); conditions: HUVEC proliferation, CellTiter-Glo luminescence, 72 h; at 10 µM; stronger effect = lower value
In short: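 Assay system: primary human umbilical vein endothelial cells / Buffer or medium: endothelial basal medium with 2% FBS plus growth supplements / Compound dosing: one dose, 10 µM final, 0.1% DMSO / Timing: 72 h treatment at 37 °C / Signal: CTG luminescence / Benchmarks: 32 DMSO-only cell-control wells (high), 32 MePR drug-control wells (low) per plate / Plate: collagen-coated 384-well format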

[3] = H69AR cell proliferation blockers – human, duplicate replicates, primary screen (AID 580;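 active = viability at or under a set limit in both replicates, limit being median viability minus 3 SD, cut at about 48% in these data, passing the limit was not always enough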;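 note: 100% = mean luminescence of untreated wells and 0% = no signal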); conditions: H69AR lung tumor cells viability, ATP luminescence, 72 h; at 10 µM; stronger effect = lower value
[4] = MRP1 drug-resistance reversers in H69AR cells – cell-based, doxorubicin co-treatment, pilot screen (AID 601;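 active = viability loss from added drug above about 55%, and viability with drug at most 40%, in both replicates, limit read from the data, passing the limit was not always enough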); conditions: CellTiter-Glo, 72 h, at 10 µM; for differential viability (reversal): stronger effect = higher value
[5] = yeast transport mutant growth inhibition pilot in 384-well plates, post-Golgi transport modulator project (AID 636; in the data active = inhibition above about 31%); conditions: absorbance 615 nm, about 18 h, stronger effect = higher value
[6] = growth suppression of yeast trafficking mutant, preliminary HTS, modulators of trafficking downstream of Golgi apparatus project, 1536-format plate, OD 615 nm (AID 637; in the data active = inhibition above about 30%); conditions: yeast transport mutant growth, absorbance 615 nm, 18 h; stronger effect = higher value
[7] = H69AR cells + 2 uM doxorubicin, measured here: viability with 2 uM doxorubicin, stronger effect = lower value
[8] = H69AR cells, compound alone cytotoxicity

CC(C)OC(=O)C1C2C=CC3(CN(Cc4cccs4)C(=O)C13)O2 (stereo not drawn)
viability [1]: 89% (inactive) | viability [2]: 96.7% (inactive) | viability [3]: 90.1% (inactive) | differential viability (reversal) ([4]; H69AR cells + 2 uM doxorubicin): -3.73% (inactive) | viability [4, 7]: 93.8% | viability [4, 8]: 90.1% | inhibition [5]: -6.44% (inactive) | inhibition [6]: 2.42% (inactive)

Cc1nnc(SCc2ccccc2F)n1NCc1cccs1
viability [1]: 100% (inactive) | viability [2]: 93.6% (inactive) | viability [3]: 89% (inactive) | differential viability (reversal) ([4]; H69AR cells + 2 uM doxorubicin): -0.635% (inactive) | viability [4, 7]: 89.7% | viability [4, 8]: 89% | inhibition [5]: -6.85% (inactive) | inhibition [6]: 5% (inactive)

c1ccc2c(-c3nc(-c4ccncc4)no3)cccc2c1
viability [1]: 56% (inactive) | viability [2]: 86.4% (inactive) | viability [3]: 102% (inactive) | differential viability (reversal) ([4]; H69AR cells + 2 uM doxorubicin): 5.25% (inactive) | viability [4, 7]: 96.3% | viability [4, 8]: 102% | inhibition [5]: -5.89% (inactive) | inhibition [6]: 10.6% (inactive)

CC(C)n1nnnc1SCC(=O)Nc1ccccc1N1CCOCC1
viability [1]: 53% (inactive) | viability [2]: 98.4% (inactive) | viability [3]: 98.5% (inactive) | differential viability (reversal) ([4]; H69AR cells + 2 uM doxorubicin): -0.48% (inactive) | viability [4, 7]: 99% | viability [4, 8]: 98.5% | inhibition [5]: -5.75% (inactive) | inhibition [6]: 2.73% (inactive)

O=C(NC1CC1)c1ccc(S(=O)(=O)NCC2CCCCC2)cc1
viability [1]: 112% (inactive) | viability [2]: 79.4% (inactive) | viability [3]: 102% (inactive) | differential viability (reversal) ([4]; H69AR cells + 2 uM doxorubicin): 5.06% (inactive) | viability [4, 7]: 97% | viability [4, 8]: 102% | inhibition [5]: -6.85% (inactive) | inhibition [6]: -0.32% (inactive)

O=C(NCC(F)(F)F)Nc1cccnc1
viability [1]: 82% (inactive) | viability [2]: 92.8% (inactive) | viability [3]: 99.6% (inactive) | differential viability (reversal) ([4]; H69AR cells + 2 uM doxorubicin): 6% (inactive) | viability [4, 7]: 93.6% | viability [4, 8]: 99.6% | inhibition [5]: -4.19% (inactive) | inhibition [6]: -4% (inactive)

N#CC1=C(N)Oc2c(ccc3cccnc23)C1c1cccnc1 (stereo not drawn)
viability [1]: 111% (inactive) | viability [2]: 60% (inactive) | viability [3]: 15.1% (active) | differential viability (reversal) ([4]; H69AR cells + 2 uM doxorubicin): -10.9% (inactive) | viability [4, 7]: 26% | viability [4, 8]: 15.1% | inhibition [5]: -7.53% (inactive) | inhibition [6]: 5% (inactive)

COC(=O)CCN(C(=O)c1ccc2c(c1)OCO2)c1ccccn1
viability [1]: 96% (inactive) | viability [2]: 93.6% (inactive) | viability [3]: 98.5% (inactive) | differential viability (reversal) ([4]; H69AR cells + 2 uM doxorubicin): 7.88% (inactive) | viability [4, 7]: 90.7% | viability [4, 8]: 98.5% | inhibition [5]: -8.22% (inactive) | inhibition [6]: 0.55% (inactive)

Cc1ccc(C)c(NS(=O)(=O)c2ccc(NC(=O)c3ccco3)cc2)c1
viability [1]: 72% (inactive) | viability [2]: 78.5% (inactive) | viability [3]: 90.5% (inactive) | differential viability (reversal) ([4]; H69AR cells + 2 uM doxorubicin): -5.62% (inactive) | viability [4, 7]: 96.1% | viability [4, 8]: 90.5% | inhibition [5]: -8.92% (inactive) | inhibition [6]: -6.91% (inactive)

COc1ccc(S(=O)(=O)Nc2cc(C)on2)cc1OC
viability [1]: 80% (inactive) | viability [2]: 97.1% (inactive) | viability [3]: 105% (inactive) | differential viability (reversal) ([4]; H69AR cells + 2 uM doxorubicin): 1.57% (inactive) | viability [4, 7]: 104% | viability [4, 8]: 105% | inhibition [5]: -1.1% (inactive) | inhibition [6]: -5.81% (inactive)

O=c1[nH]c(N2CCCCC2)nc2c1CCCC2
viability [1]: 95% (inactive) | viability [2]: 96.2% (inactive) | viability [3]: 95.8% (inactive) | differential viability (reversal) ([4]; H69AR cells + 2 uM doxorubicin): 5.24% (inactive) | viability [4, 7]: 90.5% | viability [4, 8]: 95.8% | inhibition [5]: -4.05% (inactive) | inhibition [6]: 15.3% (inactive)

Cc1cc(C)n2nc[n+](C)c2n1
viability [1]: 88% (inactive) | viability [2]: 106% (inactive) | viability [3]: 96.4% (inactive) | differential viability (reversal) ([4]; H69AR cells + 2 uM doxorubicin): 11.4% (inactive) | viability [4, 7]: 84.9% | viability [4, 8]: 96.4% | inhibition [5]: 2.86% (inactive) | inhibition [6]: 0.98% (inactive)

Cc1ccc2c(c1C)NC(=O)C2(O)CC(=O)c1ccc2c(c1)OCO2 (stereo not drawn)
viability [1]: 88% (inactive) | viability [2]: 83.2% (inactive) | viability [3]: 88% (inactive) | differential viability (reversal) ([4]; H69AR cells + 2 uM doxorubicin): -5.94% (inactive) | viability [4, 7]: 94% | viability [4, 8]: 88% | inhibition [5]: -1.1% (inactive) | inhibition [6]: 2.9% (inactive)

Cc1cc(C(=O)COC(=O)CCc2nc3ccccc3s2)c(C)n1C
viability [1]: 94% (inactive) | viability [2]: 116% (inactive) | viability [3]: 101% (inactive) | differential viability (reversal) ([4]; H69AR cells + 2 uM doxorubicin): -5.69% (inactive) | viability [4, 7]: 107% | viability [4, 8]: 101% | inhibition [5]: -3.7% (inactive) | inhibition [6]: -5.09% (inactive)

CC1CCN(CCCNC(=O)c2coc3nc4ccccc4nc23)CC1
viability [1]: 148% (inactive) | viability [2]: 90.6% (inactive) | viability [3]: 92.9% (inactive) | differential viability (reversal) ([4]; H69AR cells + 2 uM doxorubicin): -6.4% (inactive) | viability [4, 7]: 99.3% | viability [4, 8]: 92.9% | inhibition [5]: -2.73% (inactive) | inhibition [6]: -2.13% (inactive)

COCCCN1C(=O)C(=O)/C(=C(/O)c2ccc(OC)cc2)C1c1ccc(O)c(OC)c1 (stereo not drawn)
viability [1]: 104% (inactive) | viability [2]: 109% (inactive) | viability [3]: 103% (inactive) | differential viability (reversal) ([4]; H69AR cells + 2 uM doxorubicin): 6.55% (inactive) | viability [4, 7]: 96.9% | viability [4, 8]: 103% | inhibition [5]: -2.53% (inactive) | inhibition [6]: -1.45% (inactive)
